In the library only some 3.7% were active in any assay of this set; here they are far more common.
Myeloid diff 2: myeloid differentiation induction; ER-HoxA9 myeloid progenitors, lysozyme-GFP differentiation, flow cytometry; calls only at 10 µM; AID 624256; 1% of 360,000 active;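 active = normalized GFP-positive differentiation at or above the plate's own cutoff, the solvent-only control mean plus 3 SD; inconclusive = no clear call, values can overlap the other calls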;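 note: cells exposed to compound for four days before flow analysis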
Granule exo inh: lytic granule exocytosis inhibition | TALL-104 LAMP-1 surface exposure, flow cytometry; cells stimulated with thapsigargin and PMA | inhibition, % at 10 µM | 0.66% of 360,000 active;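 active = inhibition above about 55%, limit read from the data; inconclusive = no clear call, values can overlap the other calls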
MC4R ag barr: agonists of human melanocortin 4 receptor (MC4R) beta-arrestin; 0.98% of 360,000 active; U2OS MC4R beta-arrestin complementation, luminescence; percent of melanotan II response, DMSO zero; P32245; AID 540308; activation, % at 8.9 µM;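 active = activation above a per-plate cutoff, the mean activation of sample wells on that plate plus 3 SD, cut at about 8% in these data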
Target sequence (P32245 whole entry, looked up): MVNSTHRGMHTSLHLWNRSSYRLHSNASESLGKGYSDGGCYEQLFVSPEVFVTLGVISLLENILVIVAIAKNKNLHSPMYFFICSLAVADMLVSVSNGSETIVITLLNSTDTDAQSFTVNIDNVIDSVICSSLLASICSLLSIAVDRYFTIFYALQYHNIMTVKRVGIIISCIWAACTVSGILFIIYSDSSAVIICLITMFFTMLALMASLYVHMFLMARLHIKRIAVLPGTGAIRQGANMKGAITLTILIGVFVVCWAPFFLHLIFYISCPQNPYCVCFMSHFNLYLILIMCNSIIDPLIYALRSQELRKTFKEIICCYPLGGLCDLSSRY
EBI2 block: blocks human EBI2 receptor beta-arrestin signaling | P32249 | EBI2 beta-arrestin recruitment, luminescence, 7a,25-OHC stimulated | inhibition, % at 5 µM | 0.81% of 360,000 active; in the data active = inhibition above about 38%;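 note: enzyme fragment complementation signal reports receptor beta-arrestin coupling in cells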
MC4R antagonist: human MC4R antagonism in cAMP assay | AID 540295 | inhibition, % at 6.5 µM | MC4R-expressing cells, MTII-stimulated cAMP, LANCE TR-FRET | 0.48% of 360,000 active | P32245;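 active = inhibition above its plate's cutoff, the mean of tested wells on that plate plus 3 SD, cut at about 29% in these data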
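Assay system: U2OS-MC4R stable cell line; Also added: Melanotan II; Technique: Eu-cAMP/anti-cAMP TR-FRET, emission 671 nm; Times: 30-min compound, 1-h challenge, 1-h detection, room temperature.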
Exocytosis CP01: lytic granule exocytosis inhibition; inhibition, % at 10 µM; TALL-104 cells, LAMP-1 externalization, flow cytometry; stimulated with PMA plus thapsigargin; shares compounds with Granule exo inh; 11% of 1,500 active; in the data active = inhibition above about 60%
Hits are given with their value.

C=CCN(C(=O)CNC(=O)c1cccs1)C(C(=O)NC(C)(C)C)c1ccccc1 (stereo not given) was read as Myeloid diff 2 inactive, Granule exo inh inactive, MC4R ag barr inactive, EBI2 block inactive and MC4R antagonist inactive.
CC(C)(C)N(Cc1ccccc1)C(=O)COC(=O)c1cccc([N+](=O)[O-])c1 was read as Myeloid diff 2 inactive, Granule exo inh inactive, MC4R ag barr inactive, EBI2 block inactive and MC4R antagonist inactive.
For Cc1ccccc1NC(=O)c1oc(=O)c2ccccc2c1-c1ccccc1 the results were Myeloid diff 2 inactive, Granule exo inh inactive, MC4R ag barr inactive, EBI2 block inactive and MC4R antagonist inactive.
COC(=O)C(NC(=O)CNS(=O)(=O)c1ccc(Br)cc1)c1ccccc1 (stereo not given) was read as Myeloid diff 2 inactive, Granule exo inh 62, MC4R ag barr inactive, EBI2 block inactive, MC4R antagonist inactive and Exocytosis CP01 inactive.
Cc1nnc(SCC(=O)NC2(C#N)CCCCC2)n1N was read as Myeloid diff 2 inactive, Granule exo inh inactive, MC4R ag barr inactive, EBI2 block inactive and MC4R antagonist inactive.
For CC(C)CCNC(=O)C1CC2Cn3c(nc4cc(Cl)c(Cl)cc43)C2N1C (stereo not given) the results were Myeloid diff 2 inactive, Granule exo inh 62, MC4R ag barr inactive, EBI2 block inactive, MC4R antagonist inactive and Exocytosis CP01 inactive.
For COc1ccc2[nH]c3c(N4CCc5ccccc5C4)ncnc3c2c1 the results were Myeloid diff 2 inconclusive, Granule exo inh 99.4, MC4R ag barr inactive, EBI2 block inactive, MC4R antagonist inactive and Exocytosis CP01 101.7.
C[C@H](NC(=O)c1nc[nH]c1C(=O)N(C)Cc1ccccc1)C(=O)OC(C)(C)C was read as Myeloid diff 2 inactive, Granule exo inh inactive, MC4R ag barr inactive, EBI2 block inactive and MC4R antagonist inactive.
For Cc1ccccc1N1CCN(C(=O)NCc2cccc(Cl)c2)CC1 the results were Myeloid diff 2 inactive, Granule exo inh 85.6, MC4R ag barr inactive, EBI2 block inactive, MC4R antagonist inactive and Exocytosis CP01 inactive.
Screening COCCCNC(=O)c1ccccc1N(Cc1ccccc1)S(=O)(=O)c1ccccc1 returned Myeloid diff 2 inactive, Granule exo inh 69, MC4R ag barr inactive, EBI2 block inactive, MC4R antagonist inactive and Exocytosis CP01 inactive.
COCCCNCC(O)C(F)(F)F (stereo not given) was read as Myeloid diff 2 inactive, Granule exo inh inactive, MC4R ag barr inactive, EBI2 block inactive and MC4R antagonist inactive.
For Cc1cccc(C)c1NC(=O)c1cccc2c1C(=O)N(C1CCCCC1)C2 the results were Myeloid diff 2 inactive, Granule exo inh inactive, MC4R ag barr inactive, EBI2 block inactive and MC4R antagonist inactive.
Screening COc1ccc(CC(=O)OCC(=O)Nc2ccc(N3CCOCC3)cc2)cc1 returned Myeloid diff 2 inactive, Granule exo inh inactive, MC4R ag barr inactive, EBI2 block inactive and MC4R antagonist inactive.
O=C(COC(=O)c1cc(S(=O)(=O)N2CCCCC2)ccc1N1CCOCC1)NC1CCS(=O)(=O)C1 (stereo not given) was read as Myeloid diff 2 inactive, Granule exo inh inactive, MC4R ag barr inactive, EBI2 block inactive and MC4R antagonist inactive.
Screening CCOC(=O)c1c(N2CCN(c3ccccc3)CC2)cc(C)nc1C returned Myeloid diff 2 inactive, Granule exo inh 62.1, MC4R ag barr inactive, EBI2 block inactive, MC4R antagonist inactive and Exocytosis CP01 inactive.
COc1cc(NC(=O)CCl)ccc(=O)c1 was read as Myeloid diff 2 inactive, Granule exo inh inactive, MC4R ag barr inactive, EBI2 block inactive and MC4R antagonist inactive.
`CC1=Nc2ccccc2/C1=C\c1nc(-c2ccc(F)cc2)oc1O` gave Myeloid diff 2 inactive, Granule exo inh 76.1, MC4R ag barr inactive, EBI2 block inactive, MC4R antagonist inactive and Exocytosis CP01 inactive.
`CCN1CCN(CCNC(=O)c2ccc(/C=C3/Sc4ccccc4N(Cc4ccccc4C)C3=O)cc2)CC1` gave Myeloid diff 2 active, Granule exo inh 66, MC4R ag barr 8.9, EBI2 block inactive, MC4R antagonist inactive and Exocytosis CP01 inactive.
Screening O=C(CCCOc1ccc(Cl)cc1Cl)Nc1ncccn1 returned Myeloid diff 2 inactive, Granule exo inh inactive, MC4R ag barr inactive, EBI2 block inactive and MC4R antagonist inactive.
`C=CCOc1ccccc1CN1CCC(CO)(CCOc2ccccc2)CC1` gave Myeloid diff 2 inactive, Granule exo inh 69.3, MC4R ag barr inactive, EBI2 block inactive, MC4R antagonist inactive and Exocytosis CP01 inactive.
Screening Cc1ccc(C(=O)NCC(=O)OC2CCCCC2=O)cc1C (stereo not given) returned Myeloid diff 2 inactive, Granule exo inh inactive, MC4R ag barr inactive, EBI2 block inactive and MC4R antagonist inactive.
For CC12CCC(=O)C=C1CCCC2=O (stereo not given) the results were Myeloid diff 2 inactive, Granule exo inh inactive, MC4R ag barr inactive, EBI2 block inactive and MC4R antagonist inactive.
For COC(=O)c1cc2n(n1)CCN(Cc1ccc(OC)cc1)C2=O the results were Myeloid diff 2 inactive, Granule exo inh inactive, MC4R ag barr inactive, EBI2 block inactive and MC4R antagonist inactive.
Screening COc1ccc(OC)c(NC(=O)CN(Cc2ccc(F)cc2)C2CCCCC2)c1 returned Myeloid diff 2 inactive, Granule exo inh 76, MC4R ag barr inactive, EBI2 block inactive, MC4R antagonist inactive and Exocytosis CP01 inactive.
`CC(C)(C)NC(=O)C(OC(=O)c1cccs1)c1ccc(F)cc1` (stereo not given) gave Myeloid diff 2 inactive, Granule exo inh 66, MC4R ag barr inactive, EBI2 block inactive, MC4R antagonist inactive and Exocytosis CP01 inactive.
`CCOC(=O)c1c(CSc2ccccc2)n(C)c2ccc(O)c(CN3CCN(C)CC3)c12` gave Myeloid diff 2 inactive, Granule exo inh 59, MC4R ag barr inactive, EBI2 block inactive, MC4R antagonist inactive and Exocytosis CP01 inactive.
CCOC(=O)c1c(NC(C)=O)sc2c(OCC(O)CN(CC)CC)c(Br)ccc12 (stereo not given) was read as Myeloid diff 2 inactive, Granule exo inh 68, MC4R ag barr inactive, EBI2 block inactive, MC4R antagonist inactive and Exocytosis CP01 71.
Screening CCOC(=O)c1cc(-c2csc(Nc3ccccc3Cl)n2)on1 returned Myeloid diff 2 inactive, Granule exo inh inactive, MC4R ag barr inactive, EBI2 block inactive and MC4R antagonist inactive.
Cc1ccc(Nc2nc(NCc3ccco3)c3ccccc3n2)cc1 was read as Myeloid diff 2 inactive, Granule exo inh 69, MC4R ag barr inactive, EBI2 block inactive, MC4R antagonist inactive and Exocytosis CP01 67.
Screening Cc1ccc2nc(-c3ccc(NC(=O)CNC4CC4)cc3)sc2c1 returned Myeloid diff 2 inactive, Granule exo inh 74, MC4R ag barr inactive, EBI2 block inactive, MC4R antagonist inactive and Exocytosis CP01 inactive.

Screens: PubChem, several laboratories
